Experimental data collected from several papers.
Protocols differ between the studies behind these lines.
Target: Protein-tyrosine kinase 2-beta (PTK2B, Homo sapiens, UniProt Q14289)

SMILES | read-out | technique | tested at | remaining binding [%]
CN(c1nccc(-c2cnn3ncccc23)n1)C1CC1 | binding |  | 1 µM | 100
CC(C)CC(=O)N1CCc2nc(-c3ccc(Br)cc3)nc(N(C)Cc3ccccc3)c2C1 | cell-free assay | competition with immobilised ligand | 0.1 µM | 100
CN(C)c1nccc(-c2cnn3ncccc23)n1 | binding |  | 1 µM | 87
O=C(c1ccc(Nc2ncc(Cl)c(-c3cc4ccccc4s3)n2)cc1)N1CCC(N2CCCC2)CC1 | binding | competition with immobilised ligand | 1 µM | 40
N[C@H]1CCN(c2nccc(-c3cnn4ncccc34)n2)C1 | binding |  | 1 µM | 100
Nc1cnc(N2CCc3cc(S(=O)(=O)Nc4c(F)cc(Cl)cc4F)cc(N4CCCC4=O)c32)nc1 | cell-free assay | competition with immobilised ligand | 1 µM | 100
COc1cnc(Nc2cccc(S(N)(=O)=O)c2)nc1N1CCN(c2ccccc2)C(=O)C1 | binding | competition with immobilised ligand | 1 µM | 100
c1cncc(-c2cccc(Nc3nccc(NC4CCCCC4)n3)c2)c1 | binding | competition with immobilised ligand | 10 µM | 63
C[C@H](c1cccc(C#N)c1)n1cc(Cl)cc(C(N)=O)c1=N | cell-free assay | competition with immobilised ligand | 1 µM | 100
CN(C)c1ncc(F)c(-c2cnn3ncccc23)n1 | binding |  | 1 µM | 100
O=C(c1ccc(Nc2ncc(Cl)c(-c3ccc(Cl)s3)n2)cc1)N1CCC(N2CCCC2)CC1 | binding | competition with immobilised ligand | 1 µM | 49
O=C(Nc1c[nH]nc1C(=O)NC1CCNCC1)c1cc(F)cc(F)c1 | binding | competition with immobilised ligand | 1 µM | 91
Cc1c[nH]c2nccc(Oc3c(F)cc(Nc4cc(Cl)nc(N)n4)cc3F)c12 | cell-free assay | competition with immobilised ligand | 0.1 µM | 90
O=C(c1ccc(Nc2nccc(-c3cc4ccccc4s3)n2)cc1)N1CCC(N2CCCC2)CC1 | binding | competition with immobilised ligand | 1 µM | 81
c1cnn2ncc(-c3ccnc(N4CCC45COC5)n3)c2c1 | binding |  | 1 µM | 80
CN(C)C(=O)Cn1cc(-c2nc([C@@](C)(c3ccc(-c4cnc(N)nc4)cc3)C3CC3)no2)cn1 | cell-free assay | competition with immobilised ligand | 1 µM | 87
COc1ncc2cc3ccccc3nc2c1C#N | cell-free assay | competition with immobilised ligand | 5 µM | 100
Cc1cnn2ncc(-c3ccnc(N(C)C)n3)c2c1 | binding |  | 1 µM | 100
CS(=O)(=O)c1cc(C2(NC(=O)c3cncc4c3cnn4-c3ccc(F)cc3)CC2)ccn1 | cell-free assay | competition with immobilised ligand | 1 µM | 100
Nc1ncc2c(n1)-c1c([nH]c3ccc(C#CC4CC4)cc13)CCCC2 | binding | competition with immobilised ligand | 1 µM | 98
CCN1CCN(Cc2ccc(C(=O)Nc3ccc(C)c(Oc4ccc5c(c4)CC(=O)N5)c3)cc2C(F)(F)F)CC1 | binding | competition with immobilised ligand | 1 µM | 49
